As usually defined, the IC50 is the point on the concentration scale where inhibition reaches its midpoint. Low values mean higher potency, high ones lower potency.

We go through 27 molecules from ChEMBL document CHEMBL1781995, “Acenaphtho[1,2-b]pyrrole-based selective fibroblast growth factor receptors 1 (FGFR1) inhibitors: design, synthesis, and biological activity” (J Med Chem, 2011).

Active and inactive are the calls of the source. No cut-off for these calls is given here. Bounds are passed on as bounds.

Test [1] has as its system T-24. The test can be described thus: Antiproliferative activity against human T24 cells expressing FGFR after 72 hrs by SRB assay. The test is classed as functional, cell-based. The settings on record: T-24, 72 h. The gist of the method:
(§1)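 Cells seeded and grown 24 h, then exposed to increasing compound concentrations for 72 h without medium change. Fixed with cold 10% TCA 1 h at 4 °C, stained 15 min with 4 mg/mL SRB in 1% acetic acid, rinsed, dye dissolved in 10 mM Tris base, A515 read. Inhibition = (1 − A515treated/A515control)×100; IC50 by Logit method from at least three independent tests.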
On the technique in general: Sulforhodamine B stains cellular protein and so reports cell mass.

Test [2] deals with WI-38. The test can be described thus: Antiproliferative activity against human WI38 cells expressing FGFR after 72 hrs by SRB assay. The test is classed as cell-based. To be noted: WI-38, 72 h. In a few lines:
as §1

The target in test [3] is T1, Fibroblast growth factor receptor 1 (Homo sapiens, UniProt P11362). The test can be described thus: Inhibition of FGFR1 using poly(Glu-Tyr)4:1 as substrate after 60 mins by ELISA. Background: An ELISA detects its analyte on a solid surface through an enzyme-linked reagent.
Target sequence in this assay (P11362 whole entry): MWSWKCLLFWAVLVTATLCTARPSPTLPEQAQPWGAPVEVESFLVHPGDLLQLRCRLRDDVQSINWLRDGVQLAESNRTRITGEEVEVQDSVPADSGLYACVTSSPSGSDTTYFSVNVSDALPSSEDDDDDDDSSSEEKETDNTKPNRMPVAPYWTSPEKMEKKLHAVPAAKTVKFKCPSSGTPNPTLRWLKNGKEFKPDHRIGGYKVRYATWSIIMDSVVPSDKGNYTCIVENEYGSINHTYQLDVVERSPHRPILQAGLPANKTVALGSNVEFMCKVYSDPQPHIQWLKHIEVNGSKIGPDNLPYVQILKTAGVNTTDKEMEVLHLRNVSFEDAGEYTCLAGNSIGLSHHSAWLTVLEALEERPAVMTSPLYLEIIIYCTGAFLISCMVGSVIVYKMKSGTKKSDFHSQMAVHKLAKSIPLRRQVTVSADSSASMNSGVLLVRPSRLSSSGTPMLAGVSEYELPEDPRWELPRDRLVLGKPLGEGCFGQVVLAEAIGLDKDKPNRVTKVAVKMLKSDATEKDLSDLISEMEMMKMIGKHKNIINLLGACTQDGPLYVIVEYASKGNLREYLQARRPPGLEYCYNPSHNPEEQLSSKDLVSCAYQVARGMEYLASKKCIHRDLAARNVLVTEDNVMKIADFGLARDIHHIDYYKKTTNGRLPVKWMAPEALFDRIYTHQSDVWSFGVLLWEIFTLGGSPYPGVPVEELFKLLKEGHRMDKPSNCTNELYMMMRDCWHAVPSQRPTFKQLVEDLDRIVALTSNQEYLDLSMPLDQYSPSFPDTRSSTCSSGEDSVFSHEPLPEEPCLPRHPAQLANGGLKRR
The subject of test [4] is BXPC-3. The test can be described thus: Antiproliferative activity against human BxPC3 cells expressing FGFR after 72 hrs by SRB assay. It is filed as functional, cell-based. The settings on record: BXPC-3, 72 h. In a few lines: as §1
Test [5] concerns the target T1, Fibroblast growth factor receptor 1. Description: Inhibition of FGFR1 in human BxPC3 cells assessed as reduction of Akt phosphorylation at 10 uM after 12 hrs by Western blot analysis. It is filed as cell-based. The settings on record: BXPC-3. In a few lines:
(§2)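 BxPC3 cells plated at 3 × 10^5 per well, serum-starved 24 h, then treated 12 h with compound (1.25, 2.5, 5, 10 μM). Whole-cell lysates run on 10% SDS-PAGE and immunoblotted for phospho-FGFR1 (Tyr653/654), phospho-Erk1/2 (T202/Y204), phospho-Akt and totals, with GAPDH loading control.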
Target sequence in this assay (P11362 22-822 limits assumed): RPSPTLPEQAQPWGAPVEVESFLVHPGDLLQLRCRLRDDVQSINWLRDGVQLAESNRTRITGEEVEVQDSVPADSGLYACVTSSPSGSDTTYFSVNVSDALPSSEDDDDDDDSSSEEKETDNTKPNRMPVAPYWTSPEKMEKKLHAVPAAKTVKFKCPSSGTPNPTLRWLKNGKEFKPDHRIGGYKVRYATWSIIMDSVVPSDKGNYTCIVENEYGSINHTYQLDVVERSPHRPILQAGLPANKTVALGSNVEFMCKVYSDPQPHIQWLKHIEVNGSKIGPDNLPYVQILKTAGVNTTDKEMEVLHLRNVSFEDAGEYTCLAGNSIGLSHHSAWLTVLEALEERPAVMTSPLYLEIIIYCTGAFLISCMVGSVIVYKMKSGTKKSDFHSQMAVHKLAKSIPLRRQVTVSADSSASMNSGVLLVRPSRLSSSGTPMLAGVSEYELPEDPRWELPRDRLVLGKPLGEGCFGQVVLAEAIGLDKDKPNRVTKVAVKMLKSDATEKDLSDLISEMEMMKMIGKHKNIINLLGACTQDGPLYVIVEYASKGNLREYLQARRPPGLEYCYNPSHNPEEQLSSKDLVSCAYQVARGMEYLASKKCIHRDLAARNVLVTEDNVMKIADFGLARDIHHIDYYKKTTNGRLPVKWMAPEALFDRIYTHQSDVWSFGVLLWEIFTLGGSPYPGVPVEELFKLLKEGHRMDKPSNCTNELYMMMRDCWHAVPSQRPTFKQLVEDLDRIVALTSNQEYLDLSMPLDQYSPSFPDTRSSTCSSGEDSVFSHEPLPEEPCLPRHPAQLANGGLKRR

Test [6] has the same target. The test can be described thus: Inhibition of FGFR1 in human BxPC3 cells assessed as reduction of Erk1/2 phosphorylation after 12 hrs by Western blot analysis. The test is classed as cell-based. To be noted: BXPC-3. In a few lines:
as §2
On the technique in general: In western blotting, separated proteins are transferred to a membrane and probed.
Target sequence in this assay (P11362 22-822 limits assumed): as above

For test [7], the system named is Calf thymus DNA. The test can be described thus: Binding affinity to calf thymus DNA at 20 uM by circular dichroism assay. It is filed as nucleic-acid assay. To be noted: Bos taurus.
Test [8] deals with T1, Fibroblast growth factor receptor 1. Description: Inhibition of b-FGF-induced FGFR1 phosphorylation in human BxPC3 cells after 12 hrs by Western blot analysis. The test is classed as cell-based. The settings on record: BXPC-3. In a few lines: as §2
Target sequence in this assay (P11362 22-822 limits assumed): as above
The target is the same in test [9]. Description: Inhibition of b-FGF-induced FGFR1 phosphorylation in human BxPC3 cells at 10 uM after 12 hrs by Western blot analysis relative to control. It is filed as cell-based. The settings on record: BXPC-3. In a few lines:
as §2
Target sequence in this assay (P11362 22-822 limits assumed): as above

Test [10] has the same target. Description: Inhibition of FGFR1 in human BxPC3 cells assessed as reduction of Erk1/2 phosphorylation at 10 uM after 12 hrs by Western blot analysis. The test is classed as cell-based. To be noted: BXPC-3. In a few lines: as §2
Target sequence in this assay (P11362 22-822 limits assumed): as above
Test [11] has the same target. Description: Inhibition of b-FGF-induced FGFR1 phosphorylation in human BxPC3 cells at 1.25 uM after 12 hrs by Western blot analysis. It is filed as cell-based. The settings on record: BXPC-3. The gist of the method: as §2
Target sequence in this assay (P11362 22-822 limits assumed): as above

For the molecule `O=C(COC(=O)C1=C2C(=NC1=O)c1cccc3cccc2c13)OCC(F)(F)C(F)(F)F`, the IC50 amounted to 19 µM in test [1], 48.3 µM in test [2], 0.077 µM in [3] and 23.3 µM in test [4].

Take `C=CCSc1ccc2c3c(cccc13)C1=NC(=O)C(C(=O)OCC(=O)OCC(F)(F)C(F)(F)F)=C12`: the IC50 is 86.4 µM in [1], 45.6 µM in test [2], 0.424 µM in [3] and 38.5 µM in test [4].

Consider `C=CCOC(=O)C1=C2C(=NC1=O)c1cccc3cccc2c13`, for which, in test [5], the inhibition result is “inactive”. Further, the IC50 in test [1] stood at 3.9 µM; in [2], 20.6 µM; in test [3], 0.019 µM; in test [4] it was 4.8 µM. Also, in [6], the inhibition entry was “Dose-dependent effect”.

The molecule `CC1OCCC1Sc1ccc2c3c(cccc13)C1=NC(=O)C(C#N)=C12` (configuration not stated) displayed an IC50 in test [3] above 10 µM.

Take `CCCSC(=O)COC(=O)C1=C2C(=NC1=O)c1cccc3c(SCCC)ccc2c13`: the IC50 is 79.1 µM in test [1], above 100 µM in test [2], above 10 µM in test [3] and 56.3 µM in test [4].

With `C=CCOC(=O)C1=C2C(=NC1=O)c1cccc3c(SCCC)ccc2c13`, the IC50 was 13.1 µM in test [1], 33.2 µM in test [2], above 10 µM in test [3] and 12.9 µM in [4]. In addition, the outcome in [7] was Active.

In the case of `CCOC(=O)C1=C2C(=NC1=O)c1cccc3c(SC4CCOC4C)ccc2c13` (configuration not stated), the IC50 in test [3] is above 10 µM.

Turning to `C=CCSc1ccc2c3c(cccc13)C1=NC(=O)C(C(=O)OCC(=O)SCCC)=C12`, the IC50 in test [1] was 71.8 µM; in [2], above 100 µM; in test [3], 0.577 µM; in test [4], 13.7 µM.

As for `CCCSc1ccc2c3c(cccc13)C1=NC(=O)C(C(=O)OCC)=C12`, the IC50 was 1.7 µM in [1], 9.6 µM in [2], above 10 µM in [3] and 5.8 µM in [4]. For the same molecule, the result in test [7] was Active.

The molecule `CCOC(=O)C1=C2C(=NC1=O)c1cccc3c(SC(C)C)ccc2c13` displayed an IC50 in [3] above 10 µM.

On to `N#CC1=C2C(=NC1=O)c1cccc3c(SCCc4cnccn4)ccc2c13`, for which, in test [3], the IC50 is above 10 µM.

In turn, `CC(C)Sc1ccc2c3c(cccc13)C1=NC(=O)C(C#N)=C12` showed an IC50 in test [3] above 10 µM.

Consider `CCOC(=O)C1=C2C(=NC1=O)c1cccc3c(SC(C)C4(C)CSCO4)ccc2c13` (configuration not stated), for which, in test [3], the IC50 was above 10 µM.

As to `CCOC(=O)C1=C2C(=NC1=O)c1cccc3c(SCCN4CCSC4)ccc2c13`, the IC50 in test [3] is above 10 µM.

For `CC(Sc1ccc2c3c(cccc13)C1=NC(=O)C(C#N)=C12)C1(C)CSCO1` (configuration not stated), the IC50 in test [3] worked out at 3.6 µM.

In the case of `C=CCSc1ccc2c3c(cccc13)C1=NC(=O)C(C#N)=C12`, in test [3], the IC50 is above 10 µM.

Regarding `N#CC1=C2C(=NC1=O)c1cccc3cccc2c13`, the IC50 in test [1] was determined as 13.3 µM; in [2], 21.7 µM; in [3] it was 4.5 µM; in test [4] it was 25 µM.

Take `CCCSC(=O)COC(=O)C1=C2C(=NC1=O)c1cccc3cccc2c13`: the IC50 in [1] is 10.5 µM; in test [2] it was 25.2 µM; in test [3] it was 0.065 µM; in [4] it was 10.1 µM.

Molecule `CCCSc1ccc2c3c(cccc13)C1=NC(=O)C(C#N)=C12` had an IC50 in test [3] above 10 µM.

For `CCCSc1ccc2c3c(cccc13)C1=NC(=O)C(C(=O)OCC(=O)OCC(F)(F)C(F)(F)F)=C12`, the IC50 in [1] is above 100 µM; in test [2], 58.8 µM; in test [3], above 10 µM; in test [4], 54.1 µM.

For the molecule `CCOC(=O)C1=C2C(=NC1=O)c1cccc3c(SCCO)ccc2c13`, the IC50 in test [3] was 0.32 µM.

Take `Cc1c[nH]c(/C=C2\C(=O)Nc3ccccc32)c1CCC(=O)O`: the IC50 in test [3] worked out at 0.334 µM.

Take `CCOC(=O)C1=C2C(=NC1=O)c1cccc3c(SCCc4cnccn4)ccc2c13`: it took 2.1 µM to reach half-maximal inhibition in test [3] (IC50).

In the case of `N#CC1=C2C(=NC1=O)c1cccc3c(SCCO)ccc2c13`, in test [3], the IC50 is above 10 µM.

In the case of `N#CC1=C2C(=NC1=O)c1cccc3c(SCCN4CCSC4)ccc2c13`, the IC50 in test [3] is above 10 µM.

For `C=CCSc1ccc2c3c(cccc13)C1=NC(=O)C(C(=O)OCC)=C12`, in test [5], the inhibition entry is “inactive”. Moreover, the inhibition result in test [8] is “Dose-dependent effect”. Besides, the IC50 worked out at 0.7 µM in test [1], 4.6 µM in test [2], 0.485 µM in [3] and 2.5 µM in [4]. The inhibition result in [9], in test [10] and in test [11] was “Active” throughout.

Regarding `C=CCOC(=O)C1=C2C(=NC1=O)c1cccc3c(SCC=C)ccc2c13`, the IC50 worked out at 6.6 µM in test [1], 19.7 µM in [2], 0.216 µM in test [3] and 2.5 µM in [4].
